PglD inh = C. jejuni PglD acetyltransferase inhibitors, primary screen, biochemical, DTNB colorimetric, single point; 0.098% of 360,000 active; purified PglD enzyme, DTNB colorimetric CoA detection; inhibition, % at 12.5 µM; UDP-N-acetylbacillosamine N-acetyltransferase PglD (Campylobacter jejuni); AID 602405, 2012; in the data active = inhibition above about 16%, passing the limit was not always enough; inconclusive = no clear call, values can overlap the other calls
SR-BI DiI-HDL act = activators of SR-BI mediated DiI-HDL uptake, primary screen, ldlA[mSR-BI] CHO cells, DiI fluorescence. 0.096% of 320,000 active. activation, % at 12.5 µM. 3 h; 100 = double the neutral-control signal;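 active = mean replicate activation of at least 60% and every replicate at or above 60%; inconclusive = mean or all-replicate condition met, but not both; inactive = mean below 60% and not all replicates reaching 60%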
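Test system: SR-BI-overexpressing, LDLR-lacking CHO cells. Measured by: DiI fluorescence, bottom read. Medium: Ham's F12 with 0.5% BSA, HEPES 25 mM, pH 7.4. Timing: 3 h uptake period with compound, 37 °C.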
Rtt109 Vps75 = inhibitors of C. albicans Rtt109/Vps75 HAT, primary screen, biochemical, ThioGlo CoA-SH fluorescence, plate reader | Histone acetyltransferase RTT109 (Candida albicans (strain SC5314 / ATCC MYA-2876)), … | purified Rtt109/Vps75, 4 h | inhibition, % at 34.9 µM | 0.16% of 330,000 active;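 active = inhibition of at least 50% in every replicate; inconclusive = best replicate reaches 50% inhibition but some replicates fall short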
SR-BI DiI inh = inhibitors of SR-BI mediated HDL lipid uptake, primary screen, ldlA[mSR-BI] cells, fluorescence, single point | AID 488896, 2010 | ldlA[mSR-BI] CHO cells, DiI-HDL uptake fluorescence, 3 h | 0.96% of 320,000 active | inhibition, % at 12.5 µM;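 active = mean replicate inhibition of at least 70% and a set share of replicates each scoring 70 or more; inconclusive = meets just one of the two criteria; inactive = fails both criteria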
Target sequence (Q61009 whole entry, looked up): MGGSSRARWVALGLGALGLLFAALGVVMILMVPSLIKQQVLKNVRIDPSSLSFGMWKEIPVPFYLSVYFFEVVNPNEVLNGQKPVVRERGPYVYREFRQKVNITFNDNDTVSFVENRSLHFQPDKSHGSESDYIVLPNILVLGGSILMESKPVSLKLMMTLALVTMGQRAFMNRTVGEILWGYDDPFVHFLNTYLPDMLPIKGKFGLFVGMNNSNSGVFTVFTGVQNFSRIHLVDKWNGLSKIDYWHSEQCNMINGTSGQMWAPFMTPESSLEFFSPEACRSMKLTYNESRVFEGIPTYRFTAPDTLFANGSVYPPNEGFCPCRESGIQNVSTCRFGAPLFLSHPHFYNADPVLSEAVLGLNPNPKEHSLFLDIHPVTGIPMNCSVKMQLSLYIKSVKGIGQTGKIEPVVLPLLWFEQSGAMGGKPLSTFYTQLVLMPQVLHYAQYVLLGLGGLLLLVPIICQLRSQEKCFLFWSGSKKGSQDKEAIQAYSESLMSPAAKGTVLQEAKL
Glyco luc inh = increase of ERlucT glycosylation luciferase signal, primary screen, N-linked glycosylation inhibitor project, D54 ERlucT cells, luminescence, set 2; D54 ERlucT glycosylation luciferase reporter, 24 h; percent of 100 nM tunicamycin response; AID 588692, 2011; reporter increase, % at 12.5 µM; 0.23% of 360,000 active;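 active = mean luciferase reporter signal, scaled so untreated is 0 and the glycosylation-blocking control 100, at or above a set limit in every replicate; inconclusive = mean reaches the limit but not every replicate does; inactive = mean below the limit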;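 note: luciferase carries N-glycosylation sites so blocking glycosylation raises the light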
Env fusion inh = inhibitors of HIV-1 Env-driven cell-cell fusion, primary screen, HeLa-JRFL effector, CEM21 target cells, luciferase; inhibition, % at 12.3 µM; 1.1% of 360,000 active;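 active = mean replicate inhibition score of at least 50 and every replicate individually at or above 50; inconclusive = only one of the two criteria met; inactive = mean below 50 and not all replicates reaching 50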
Each line names hits and unclear results; the compound was inactive in the other large screens; ! = repeats disagree; [ ] = another dose, or the depositor's remark. Shown are actives, neighbours in structure and some others; about 1.9% of the full set was active somewhere.

Cn1cc(C(CC(=O)O)C(=O)O)c2ccccc21 (centres undefined)	none (no result: Env fusion inh)
NC(=O)CC(NC(=O)c1ccc(Br)cc1)c1ccc(N2CCCCCC2)c([N+](=O)[O-])c1 (centres undefined)	Glyco luc inh 32.8
C/C=C/c1ccc([C@@H]2[C@H](CO)N(C(=O)CC)[C@H]2CNC(=O)C2CC2)cc1	none (no result: SR-BI DiI-HDL act, Rtt109 Vps75, SR-BI DiI inh, Glyco luc inh, Env fusion inh)
CC1=CC(c2ccc(Cl)cc2)n2nc(NC(=O)c3ccccc3)nc2N1 (centres undefined)	none (no result: Env fusion inh)
N#Cc1ccc(-c2cccnc2)nc1SCC(=O)Nc1sc2c(c1C#N)CCC2	SR-BI DiI inh 76 (no result: Env fusion inh)
Nc1c2ccccc2nc2ccccc12	Glyco luc inh 33!
COc1ccc2cc(C(=O)N/N=C/c3sc4ccccc4c3O)ccc2c1	SR-BI DiI inh 96, Env fusion inh inconclusive (no result: PglD inh)
COc1ccccc1/C=C/C(=O)/C=C/c1ccccc1O	Glyco luc inh 39
O=C(NCC1CC1)[C@@H]1[C@@H](CO)[C@@H]2Cn3c(ccc(C4=CCCCC4)c3=O)[C@@H]2N1Cc1ccccc1F	none (no result: SR-BI DiI-HDL act, Rtt109 Vps75, SR-BI DiI inh, Glyco luc inh, Env fusion inh)
Cn1cnnc1Sc1nc([N+](=O)[O-])nn1C	none (no result: PglD inh)
COc1ccc(CN(C(=O)Cc2c[nH]c3ccccc23)C(C(=O)NC2CCCCC2)c2ccc(C)o2)cc1 (centres undefined)	Env fusion inh 109
Cc1cc(NC(=O)CCCn2nc([N+](=O)[O-])c(Cl)c2C)no1	Rtt109 Vps75 51.6 (no result: PglD inh, SR-BI DiI-HDL act, SR-BI DiI inh)
O=C(CSc1nc(-c2ccco2)cc(C(F)(F)F)n1)Nc1ccccc1C(F)(F)F	Env fusion inh 74
COc1ccc(-c2cc(C(F)(F)F)nc(SCC(=O)NCc3cccs3)n2)cc1	SR-BI DiI inh inconclusive, Env fusion inh 56
CC(C)C[C@@H](COCc1ccc(C(F)(F)F)cc1)N1CCN(C(=O)c2ccc(C(F)(F)F)cc2)CCC1=O	none (no result: PglD inh, SR-BI DiI-HDL act, Rtt109 Vps75, SR-BI DiI inh, Glyco luc inh)
CO[C@@H]1CN(C)C(=O)c2ccc(NS(=O)(=O)c3ccccc3)cc2OC[C@@H](C)N(Cc2ccccn2)C[C@H]1C	none (no result: SR-BI DiI-HDL act, Rtt109 Vps75, SR-BI DiI inh, Glyco luc inh, Env fusion inh)
COc1cccc(CN2CCN(C(=O)c3ccc(-c4ccccc4)cc3)CC2)c1OC	none (no result: PglD inh)
Cn1c(Cc2cccc3ccccc23)nnc1SCC(=O)N1CCN(c2ccccc2)CC1	Env fusion inh 63
CC[C@@]12C(=O)N(c3cccc(Br)c3)C(=O)N1[C@H](c1ccc(OC)cc1)[C@@H]1C(=O)N(C(C)(C)C)C(=O)[C@@H]12	Env fusion inh 96
CCN1CCN(CCC(=O)Nc2ccc3c(c2)OCO3)CC1	none (no result: Env fusion inh)
C[C@@H]1CN([C@H](C)CO)C(=O)c2cc(C#CC3CC3)cnc2O[C@H]1CN(C)C(=O)c1ccncc1	none (no result: PglD inh, SR-BI DiI-HDL act, Rtt109 Vps75, SR-BI DiI inh, Glyco luc inh)
Nc1ccc(C(=O)Nc2ccc(OC(F)(F)C(F)F)c(NC(=O)c3ccc(N)cc3)c2)cc1	SR-BI DiI inh 77 (no result: Env fusion inh)
O=C(Nc1ccccc1N1CCN(C(=O)c2ccccc2)CC1)c1cccc(Cl)c1	none (no result: SR-BI DiI-HDL act, SR-BI DiI inh)
O=C(c1ccc(C(F)(F)F)cc1)N1CCC(=O)N(C(COCc2ccc(Cl)cc2)Cc2ccccc2)CC1 (centres undefined)	none
CC(=O)c1ccc(NC(=O)C(C)Sc2nnc(C3CC3)n2C2CC2)cc1 (centres undefined)	SR-BI DiI inh 76
COc1cccc(NC(=O)Nc2ccc3c(c2)C(=O)N(C)C[C@H](OC)[C@@H](C)CN(C)[C@@H](C)CO3)c1	none (no result: SR-BI DiI-HDL act, Rtt109 Vps75, SR-BI DiI inh, Glyco luc inh)
COc1cc(NC(=O)c2ccc(Br)o2)ccc1NC(=O)C(C)C	SR-BI DiI inh 71 (no result: Env fusion inh)
O=C(N/N=C/c1cccn1-c1ccc(O)cc1)c1cccc2ccccc12	SR-BI DiI inh 77
c1ccc(-c2csc(NC3=NCCCCC3)n2)cc1	none (no result: PglD inh)
COc1ccccc1N=CC1=C(O)CC(c2ccccc2)CC1=O (centres undefined)	Glyco luc inh 28
COc1ccc(C(=O)N/N=C/c2c[nH]c3ccccc23)cc1	none
Cc1noc(C)c1S(=O)(=O)N(C)C[C@H]1OCCCC[C@H](C)Oc2ccc(NC(=O)Nc3ccc4c(c3)OCO4)cc2C(=O)N([C@@H](C)CO)C[C@@H]1C	Env fusion inh 59.9[16.7 µM] (no result: SR-BI DiI-HDL act, Rtt109 Vps75, SR-BI DiI inh, Glyco luc inh)
CCOc1cc(NC(=O)c2ccccn2)c(OCC)cc1NC(=O)c1ccccc1	none (no result: PglD inh)
C/C(CC(=O)Nc1ccccn1)=N\NC(=O)c1ccccc1O	SR-BI DiI inh 73
C[C@@H]1CCCCO[C@@H](CN(C)S(=O)(=O)c2cn(C)cn2)[C@H](C)CN([C@H](C)CO)C(=O)c2cc(NS(=O)(=O)c3cccs3)ccc2O1	none (no result: SR-BI DiI-HDL act, Rtt109 Vps75, SR-BI DiI inh, Glyco luc inh)
NC(=O)c1c(NC(=O)COC(=O)c2ccc(S(=O)(=O)Nc3ccccc3)cc2)sc2c1CCCC2	SR-BI DiI inh 95 (no result: PglD inh)
COc1ccc(S(=O)(=O)N(C)C[C@@H]2Oc3ccc(NS(=O)(=O)c4ccccc4)cc3CC(=O)N([C@@H](C)CO)C[C@H]2C)cc1	none (no result: SR-BI DiI-HDL act, Rtt109 Vps75, SR-BI DiI inh, Glyco luc inh)
COc1cccc(OC)c1C(=O)N1CCN(Cc2ccccc2C)CC1	SR-BI DiI-HDL act 67 (no result: Env fusion inh)
Cc1cc(NC(=O)COc2ccc(F)c(Cl)c2)no1	Env fusion inh 65
COc1ccc2[nH]c(C(=O)N3CCN(Cc4ccccc4)CC3)cc2c1OC	Glyco luc inh 45
Cc1cccn2c(=O)c3cc(C(=O)N4CCCCC4)sc3nc12	Glyco luc inh 34
O=C(NCC1CC1)[C@@H]1[C@@H](CO)[C@@H]2Cn3c(ccc(-c4cccnc4)c3=O)[C@H]1N2C(=O)C1CC1	none (no result: SR-BI DiI-HDL act, Rtt109 Vps75, SR-BI DiI inh, Glyco luc inh)
COc1cc2c(cc1OC)CN(c1ccc3ccccc3n1)CC2	SR-BI DiI inh 76, Glyco luc inh inconclusive
CN(C)S(=O)(=O)c1cccc(NC(=O)CSc2nc3c(cc2C#N)C(=O)CC(C)(C)C3)c1	Rtt109 Vps75 inconclusive, Env fusion inh 70 (no result: PglD inh)
COC(=O)c1cn(CC(=O)N2CCCCCC2)c2ccccc12	none
COc1ccc(NC(=O)N(C)C[C@H]2Oc3ccc(NC(=O)CCCCCC(=O)Nc4ccccc4N)cc3CC(=O)N([C@H](C)CO)C[C@H]2C)cc1	none (no result: SR-BI DiI-HDL act, Rtt109 Vps75, SR-BI DiI inh, Glyco luc inh)
COc1cc(C(=O)Nc2nc3ccccc3s2)ccc1OCc1c(C)noc1C	none
C[C@H](NC(=O)C[C@@H]1CC[C@H]2[C@@H](COC[C@@H](O)CN2Cc2cc(F)ccc2F)O1)c1ccccc1	none (no result: SR-BI DiI-HDL act, Rtt109 Vps75, SR-BI DiI inh, Glyco luc inh)

Source: PubChem (Broad Institute)
